The target in assay [1] is T1, Melanocortin receptor 4 (Mus musculus, UniProt P56450). Kind of assay: Antagonistic activity against mouse Melanocortin 4 Receptor. It is filed as functional. As to conditions: read-out: pA2 (converted). The method, boiled down: (§1)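 Same HEK-293 CRE/β-galactosidase cAMP reporter system as the agonist assay, with a 6 h stimulation in IBMX-containing medium and normalization to protein and forskolin. Antagonism measured as the dose-dependent shift of the MTII agonist response, ligand up to 10 μM. pA2 derived by Schild analysis. Mean ± SEM of at least three independent experiments.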

Assay [2] addresses Melanocyte-stimulating hormone receptor (Mus musculus, UniProt Q01727). Kind of assay: Agonistic activity against mouse Melanocortin 1 Receptor. It is filed as functional. The essentials:
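HEK-293 cells stably expressing the receptor (G418 selection), transiently transfected with a CRE/β-galactosidase reporter. Lysates read with ONPG at OD405 and normalized to protein content and forskolin (10^-4 M) response. EC50 from nonlinear least-squares fit, at least three independent experiments.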

Assay [3] addresses T1, Melanocortin receptor 4. Kind of assay: Displacement of [125I]-hAGRP(87-132) from mouse Melanocortin 4 Receptor. The method, boiled down: (§2)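 Whole HEK-293 cells stably expressing mouse receptor, plated a day before at 0.1–0.3 × 10^6 cells/well. Chloramine-T-iodinated [125I]hAGRP(87–132) at 100000 cpm/well displaced by ligand. Nonspecific binding defined with 10^-6 M hAGRP(87–132). IC50 from nonlinear least-squares fit, or percent specific binding displaced at 10 μM. Duplicate points, at least two independent experiments, SD reported.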
In general terms: Displacement assays read how much labelled ligand stays bound in the presence of the test substance.

In assay [4] the target is T2, Melanocortin receptor 3 (Mus musculus, UniProt P33033). In words: Antagonistic activity against mouse Melanocortin 3 Receptor. The format is functional. As to conditions: read-out: pA2 (converted). The method, boiled down:
as §1

Assay [5] addresses T2, Melanocortin receptor 3. In words: Displacement of [125I]-hAGRP(87-132) from mouse Melanocortin 3 Receptor. The essentials:
as §2

From ChEMBL document CHEMBL1137229, “Structural characterization and pharmacology of a potent (Cys101-Cys119, Cys110-Cys117) bicyclic agouti-related protein (AGRP) melanocortin receptor antagonist” (J Med Chem, 2004) come the findings set out here.

Molecules are shown by their SMILES. Bridge positions count the residues as written; N and C are the ends. Peptide text beside a SMILES is read from it.

T2 sequence (P33033 whole entry): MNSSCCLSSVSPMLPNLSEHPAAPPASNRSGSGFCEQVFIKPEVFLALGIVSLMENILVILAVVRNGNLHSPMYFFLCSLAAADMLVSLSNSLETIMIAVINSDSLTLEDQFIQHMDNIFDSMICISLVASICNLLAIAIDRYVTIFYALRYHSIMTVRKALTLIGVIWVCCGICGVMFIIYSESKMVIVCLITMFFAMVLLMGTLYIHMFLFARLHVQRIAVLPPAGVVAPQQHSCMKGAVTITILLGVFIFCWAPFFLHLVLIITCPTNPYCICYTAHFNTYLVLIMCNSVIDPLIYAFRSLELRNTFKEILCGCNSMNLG
T1 sequence (P56450 whole entry): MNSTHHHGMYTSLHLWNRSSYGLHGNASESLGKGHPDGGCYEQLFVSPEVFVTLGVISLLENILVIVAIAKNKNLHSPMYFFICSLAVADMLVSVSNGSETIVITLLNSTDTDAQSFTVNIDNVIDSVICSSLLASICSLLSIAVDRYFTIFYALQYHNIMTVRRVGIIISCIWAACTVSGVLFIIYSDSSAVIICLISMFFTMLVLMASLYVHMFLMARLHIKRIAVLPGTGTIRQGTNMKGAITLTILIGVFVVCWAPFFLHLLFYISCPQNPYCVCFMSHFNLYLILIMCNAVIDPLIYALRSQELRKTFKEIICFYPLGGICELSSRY
Chain of Melanocyte-stimulating hormone receptor (Q01727 whole entry): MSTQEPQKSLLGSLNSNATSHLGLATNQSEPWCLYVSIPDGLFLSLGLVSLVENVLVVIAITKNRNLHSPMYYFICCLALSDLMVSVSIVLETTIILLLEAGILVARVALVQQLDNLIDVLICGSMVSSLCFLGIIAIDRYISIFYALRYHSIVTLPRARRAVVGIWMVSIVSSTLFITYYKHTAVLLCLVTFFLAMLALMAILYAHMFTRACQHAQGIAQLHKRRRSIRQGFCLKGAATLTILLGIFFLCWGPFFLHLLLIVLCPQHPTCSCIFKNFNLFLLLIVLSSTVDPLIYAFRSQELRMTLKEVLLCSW

On to `CC[C@@H]1NC(=O)[C@H]([C@@H](C)O)NC(=O)[C@H](C)NC(=O)[C@H](CC)NC(=O)[C@@H]2CCCN2C(=O)[C@H](CC(=O)O)NC(=O)[C@H](CC)NC(=O)[C@@H](N)CSSC[C@@H](C(=O)N[C@@H](CCCN=C(N)N)C(=O)N[C@@H](CCCCN)C(=O)N[C@@H](CC(C)C)C(=O)O)NC(=O)[C@H](Cc2ccc(O)cc2)NC(=O)[C@@H]2CSSC[C@H](NC(=O)[C@H](Cc3ccc(O)cc3)NC1=O)C(=O)N[C@@H](CCCN=C(N)N)C(=O)N[C@@H](Cc1ccccc1)C(=O)N[C@@H](Cc1ccccc1)C(=O)N[C@@H](CC(N)=O)C(=O)N[C@@H](C)C(=O)N[C@@H](Cc1ccccc1)C(=O)N2`, for which the Kb in assay [1] was 31.6 nM. In assay [2], the concentration giving a half-maximal response (EC50) – broadly, the concentration giving half of the maximal effect – was found to be 1460 nM. The IC50 (usually the midpoint of a concentration-inhibition curve) in assay [3] was 10 nM.

For `CC[C@@H]1NC(=O)[C@H](N)CSSC[C@@H](C(=O)N[C@@H](CCCN=C(N)N)C(=O)N[C@@H](CCCCN)C(=O)N[C@@H](CC(C)C)C(=O)O)NC(=O)[C@H](Cc2ccc(O)cc2)NC(=O)[C@H]2CSSC[C@H](NC(=O)[C@@H](Cc3ccc(O)cc3)NC(=O)[C@H](CC)NC(=O)[C@H]([C@@H](C)O)NC(=O)[C@@H](C)NC(=O)[C@H](CC)NC(=O)[C@@H]3CCCN3C(=O)[C@@H](CC(=O)O)NC1=O)C(=O)N[C@H](CCCN=C(N)N)C(=O)N[C@@H](Cc1ccccc1)C(=O)N[C@H](Cc1ccccc1)C(=O)N[C@@H](CC(N)=O)C(=O)N[C@H](C)C(=O)N[C@@H](Cc1ccccc1)C(=O)N2`, in assay [4], the Kb was 158 nM. This compound gave a 50% inhibitory concentration (IC50) in assay [5] of 140 nM.

For the compound `C[C@@H]1NC(=O)[C@H](CC(N)=O)NC(=O)[C@H](Cc2ccccc2)NC(=O)[C@H](Cc2ccccc2)NC(=O)[C@H](CCCNC(=N)N)NC(=O)[C@@H](NC(=O)[C@@H](N)Cc2ccc(O)cc2)CSSC[C@@H](C(=O)N[C@@H](Cc2ccc(O)cc2)C(N)=O)NC(=O)[C@H](Cc2ccccc2)NC1=O` (H-YCRFFNAFCY-NH2; disulfide 2-9), the Kb in assay [1] is 158 nM. For the same compound, in assay [2], the response was half-maximal at 5120 nM (EC50). Further, the half-inhibitory concentration (IC50) in assay [3] turned out to be 275 nM; in assay [5] it was 11700 nM.
